Data reported in ChEMBL document CHEMBL2424572 (J Med Chem, 2013).

System: Mus musculus
Experiment: Biodistribution in wild type CD1 mouse gall bladder assessed as metabolite 2 at 11.1 MBq, iv measured at 30 mins by gamma counting-based HPLC analysis
Format: ADME, organism-based
Conditions: in vivo, 0.5 h; call rule not given here
In short: (§1)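 About 11.1 MBq injected by tail vein (≤200 μL) into three mice, killed 30 min p.i. Tissues weighed and homogenized in 1% SDS/PBS, extracted with acetonitrile/acetic acid, frozen on dry ice, thawed, centrifuged 13000 rpm 8 min. Supernatants gamma-counted against a dose aliquot for %ID/g, then radio-HPLC on C18 (acetonitrile/water, 0.05% TFA).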

| SMILES | Drug uptake [% ID/g] |
| --- | --- |
| COc1ccc(S(=O)(=O)N(CCn2cc(CCC[18F])nn2)[C@@H](C(=O)NO)C(C)C)cc1 | 7.1 |

System: Mus musculus
Experiment: Biodistribution in wild type CD1 mouse small intestine assessed as metabolite 1 at 11.1 MBq, iv measured at 30 mins by gamma counting-based HPLC analysis
Format: ADME, organism-based
Conditions: in vivo, 0.5 h
In short: as §1

| SMILES | Drug uptake [% ID/g] |
| --- | --- |
| COc1ccc(S(=O)(=O)N(CCn2cc(CCC[18F])nn2)[C@@H](C(=O)NO)C(C)C)cc1 | 4.32 |

System: Kidney
Experiment: Biodistribution in wild type CD1 mouse kidney assessed as metabolite 3 at 11.1 MBq, iv measured at 30 mins by gamma counting-based HPLC analysis
Format: ADME, organism-based
Conditions: in vivo, 0.5 h
In short: as §1

| SMILES | Drug uptake [% ID/g] |
| --- | --- |
| COc1ccc(S(=O)(=O)N(CCn2cc(CCC[18F])nn2)[C@@H](C(=O)NO)C(C)C)cc1 | 0.67 |

System: Muscle tissue
Experiment: Biodistribution in […] mouse muscle at 250 kBq/g, iv after 90 to 120 mins by PET analysis
Format: ADME, organism-based
Conditions: in vivo
In short: (§2)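 Tracer dosed at 250 kBq/g body weight as a tail-vein bolus (100 μL, flushed with 100 μL saline) into C57/Bl6 mice, then PET scanning on a submillimeter-resolution small-animal scanner. Time-activity curves were drawn for regions of interest as %ID; images cover frames up to 90−120 min p.i.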

| SMILES | Drug uptake |
| --- | --- |
| COc1ccc(S(=O)(=O)N(CCn2cc(CCC[18F])nn2)[C@@H](C(=O)NO)C(C)C)cc1 | Not Active |

System: Mus musculus
Experiment: Biodistribution in […] mouse myocardium at 250 kBq/g, iv after 90 to 120 mins by PET analysis
Format: ADME, organism-based
Conditions: in vivo
In short: as §2

| SMILES | Drug uptake |
| --- | --- |
| COc1ccc(S(=O)(=O)N(CCn2cc(CCC[18F])nn2)[C@@H](C(=O)NO)C(C)C)cc1 | Not Active |

System: Brain
Experiment: Biodistribution in […] mouse brain at 250 kBq/g, iv after 90 to 120 mins by PET analysis
Format: ADME, organism-based
Conditions: in vivo
In short: as §2

| SMILES | Drug uptake |
| --- | --- |
| COc1ccc(S(=O)(=O)N(CCn2cc(CCC[18F])nn2)[C@@H](C(=O)NO)C(C)C)cc1 | Not Active |

System: Mus musculus
Experiment: Biodistribution in wild type CD1 mouse gall bladder assessed as metabolite 5 at 11.1 MBq, iv measured at 30 mins by gamma counting-based HPLC analysis
Format: ADME, organism-based
Conditions: in vivo, 0.5 h
In short: as §1

| SMILES | Drug uptake [% ID/g] |
| --- | --- |
| COc1ccc(S(=O)(=O)N(CCn2cc(CCC[18F])nn2)[C@@H](C(=O)NO)C(C)C)cc1 | 3.55 |

System: Serum
Experiment: Metabolic stability in mouse serum at 5 MBq after 30 to 120 mins by radio-HPLC analysis
Format: ADME, cell-free
Conditions: not given
In short: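 PBS-formulated radioligand (20 μL, 5 MBq) added to 200 μL mouse serum at 37 °C. 20 μL samples taken at 10−120 min, quenched in MeOH/CH2Cl2 1:1 and centrifuged 2 min. Organic layer analysed by radio-HPLC, isocratic 35% CH3CN/water (0.1% TFA) for 13 min, then gradient.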

| SMILES | Stability |
| --- | --- |
| COc1ccc(S(=O)(=O)N(CCn2cc(CCC[18F])nn2)[C@@H](C(=O)NO)C(C)C)cc1 | Stable |

Molecular target: Neutrophil collagenase (Homo sapiens, UniProt P22894)
Sequence (P22894 whole entry): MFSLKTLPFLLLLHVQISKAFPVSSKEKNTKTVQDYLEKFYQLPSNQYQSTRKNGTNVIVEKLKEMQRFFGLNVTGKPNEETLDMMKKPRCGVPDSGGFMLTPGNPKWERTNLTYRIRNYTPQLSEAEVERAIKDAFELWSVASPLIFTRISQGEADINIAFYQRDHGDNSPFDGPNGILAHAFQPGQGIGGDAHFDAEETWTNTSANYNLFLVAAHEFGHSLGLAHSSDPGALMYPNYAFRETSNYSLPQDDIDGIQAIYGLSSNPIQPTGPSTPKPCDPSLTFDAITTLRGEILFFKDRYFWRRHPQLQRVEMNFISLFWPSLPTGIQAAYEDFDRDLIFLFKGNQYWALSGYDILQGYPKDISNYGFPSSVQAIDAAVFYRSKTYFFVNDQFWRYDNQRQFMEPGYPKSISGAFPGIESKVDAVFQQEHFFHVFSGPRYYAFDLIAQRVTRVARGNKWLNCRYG
Experiment: Inhibition of MMP-8 (unknown origin) using 7-methoxycoumarin-4-yl)acetyl-Pro-Leu-Gly-Leu-(3-(2,4-dinitrophenyl)-L-2,3-diamino-propionyl)Ala-Arg-NH2 as substrate preincubated for 30 mins followed by substrate addition by fluorescence assay
Conditions: not given
In short: (§3)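 Activated MMP (2 nM) preincubated with inhibitor (10 pM to 1 mM) in 50 mM Tris-HCl pH 7.5, 0.2 M NaCl, 5 mM CaCl2, 20 μM ZnSO4, 0.05% Brij 35, 37 °C for 30 min.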

| SMILES | IC50 [nM] |
| --- | --- |
| CC(C)[C@H](C(=O)NO)N(CCn1cc(CNS(=O)(=O)c2ccc(F)cc2)nn1)S(=O)(=O)c1ccc(OCCF)cc1 | 0.7 |
| Cc1ccc(S(=O)(=O)N(CCN=[N+]=[N-])[C@@H](C(=O)NO)C(C)C)cc1 | 1 |
| CC(C)[C@H](C(=O)NO)N(CCn1cc(CN(C)S(=O)(=O)c2ccc(F)cc2)nn1)S(=O)(=O)c1ccc(OCCF)cc1 | 5 |
| Cc1ccc(S(=O)(=O)N(CCn2cc(COCCOCCOCCOCCOCCF)nn2)[C@@H](C(=O)NO)C(C)C)cc1 | 2 |
| CC(C)[C@H](C(=O)NO)N(CCn1cc(CCCF)nn1)S(=O)(=O)c1ccc(OCCF)cc1 | 0.4 |
| Cc1ccc(S(=O)(=O)N(CCn2cc(CCCF)nn2)[C@@H](C(=O)NO)C(C)C)cc1 | 0.9 |
| CC(C)[C@H](C(=O)NO)N(CCn1cc(COCCOCCOCCOCCOCCF)nn1)S(=O)(=O)c1ccc(OCCF)cc1 | 35 |
| CC(C)[C@H](C(=O)NO)N(Cc1cn(CCOCCOCCOCCF)nn1)S(=O)(=O)c1ccc(OCCF)cc1 | 0.2 |
| COc1ccc(S(=O)(=O)N(CCn2cc(COCCOCCOCCOCCOCCF)nn2)[C@@H](C(=O)NO)C(C)C)cc1 | 1 |

System: Lung
Experiment: Biodistribution in […] mouse lung at 250 kBq/g, iv after 90 to 120 mins by PET analysis
Format: ADME, organism-based
Conditions: in vivo
In short: as §2

| SMILES | Drug uptake |
| --- | --- |
| COc1ccc(S(=O)(=O)N(CCn2cc(CCC[18F])nn2)[C@@H](C(=O)NO)C(C)C)cc1 | Not Active |

Molecular target: Matrix metalloproteinase-9 (Homo sapiens, UniProt P14780)
Sequence (P14780 whole entry): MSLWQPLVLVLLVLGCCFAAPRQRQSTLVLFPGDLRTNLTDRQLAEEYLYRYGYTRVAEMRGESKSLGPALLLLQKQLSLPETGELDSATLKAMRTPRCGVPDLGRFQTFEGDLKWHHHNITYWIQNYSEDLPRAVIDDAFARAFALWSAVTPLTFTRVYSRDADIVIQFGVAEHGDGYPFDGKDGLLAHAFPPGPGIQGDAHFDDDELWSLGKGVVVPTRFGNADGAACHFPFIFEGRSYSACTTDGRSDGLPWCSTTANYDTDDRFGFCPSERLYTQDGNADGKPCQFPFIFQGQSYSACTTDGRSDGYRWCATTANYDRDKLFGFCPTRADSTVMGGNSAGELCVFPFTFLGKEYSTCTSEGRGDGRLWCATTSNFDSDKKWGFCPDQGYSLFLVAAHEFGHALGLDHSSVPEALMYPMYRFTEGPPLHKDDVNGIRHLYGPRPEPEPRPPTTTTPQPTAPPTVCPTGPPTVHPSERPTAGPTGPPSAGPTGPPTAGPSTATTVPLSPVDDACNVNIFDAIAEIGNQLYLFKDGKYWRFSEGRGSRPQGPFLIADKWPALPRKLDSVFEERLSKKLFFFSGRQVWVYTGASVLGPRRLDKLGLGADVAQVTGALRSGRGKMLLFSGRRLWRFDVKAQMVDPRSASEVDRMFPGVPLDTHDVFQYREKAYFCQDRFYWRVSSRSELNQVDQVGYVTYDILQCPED
Experiment: Inhibition of MMP-9 (unknown origin) using 7-methoxycoumarin-4-yl)acetyl-Pro-Leu-Gly-Leu-(3-(2,4-dinitrophenyl)-L-2,3-diamino-propionyl)Ala-Arg-NH2 as substrate preincubated for 30 mins followed by substrate addition by fluorescence assay
Conditions: not given
In short: as §3

| SMILES | IC50 [nM] |
| --- | --- |
| CC(C)[C@H](C(=O)NO)N(CCn1cc(CNS(=O)(=O)c2ccc(F)cc2)nn1)S(=O)(=O)c1ccc(OCCF)cc1 | 3 |
| Cc1ccc(S(=O)(=O)N(CCN=[N+]=[N-])[C@@H](C(=O)NO)C(C)C)cc1 | 4 |
| CC(C)[C@H](C(=O)NO)N(CCn1cc(CN(C)S(=O)(=O)c2ccc(F)cc2)nn1)S(=O)(=O)c1ccc(OCCF)cc1 | 11 |
| Cc1ccc(S(=O)(=O)N(CCn2cc(COCCOCCOCCOCCOCCF)nn2)[C@@H](C(=O)NO)C(C)C)cc1 | 0.4 |
| CC(C)[C@H](C(=O)NO)N(CCn1cc(CCCF)nn1)S(=O)(=O)c1ccc(OCCF)cc1 | 2 |
| Cc1ccc(S(=O)(=O)N(CCn2cc(CCCF)nn2)[C@@H](C(=O)NO)C(C)C)cc1 | 3 |
| CC(C)[C@H](C(=O)NO)N(CCn1cc(COCCOCCOCCOCCOCCF)nn1)S(=O)(=O)c1ccc(OCCF)cc1 | 10 |
| CC(C)[C@H](C(=O)NO)N(Cc1cn(CCOCCOCCOCCF)nn1)S(=O)(=O)c1ccc(OCCF)cc1 | 0.2 |
| COc1ccc(S(=O)(=O)N(CCn2cc(COCCOCCOCCOCCOCCF)nn2)[C@@H](C(=O)NO)C(C)C)cc1 | 2 |

System: Mus musculus
Experiment: Biodistribution in wild type CD1 mouse small intestine assessed as metabolite 5 at 11.1 MBq, iv measured at 30 mins by gamma counting-based HPLC analysis
Format: ADME, organism-based
Conditions: in vivo, 0.5 h
In short: as §1

| SMILES | Drug uptake [% ID/g] |
| --- | --- |
| COc1ccc(S(=O)(=O)N(CCn2cc(CCC[18F])nn2)[C@@H](C(=O)NO)C(C)C)cc1 | 2.47 |

System: not listed separately
Experiment: 1-octanol-PBS buffer partition coefficient, log D of the compound at 20 kBq after 1 min by gamma counting analysis
Format: physicochemical
Conditions: not given

| SMILES | logD at 1 min |
| --- | --- |
| COc1ccc(S(=O)(=O)N(CCn2cc(CCC[18F])nn2)[C@@H](C(=O)NO)C(C)C)cc1 | 1.25 |

System: Mus musculus
Experiment: Biodistribution in wild type CD1 mouse small intestine assessed as metabolite 3 at 11.1 MBq, iv measured at 30 mins by gamma counting-based HPLC analysis
Format: ADME, organism-based
Conditions: in vivo, 0.5 h
In short: as §1

| SMILES | Drug uptake [% ID/g] |
| --- | --- |
| COc1ccc(S(=O)(=O)N(CCn2cc(CCC[18F])nn2)[C@@H](C(=O)NO)C(C)C)cc1 | 30.27 |

Molecular target: 72 kDa type IV collagenase (Homo sapiens, UniProt P08253)
Sequence (P08253 whole entry): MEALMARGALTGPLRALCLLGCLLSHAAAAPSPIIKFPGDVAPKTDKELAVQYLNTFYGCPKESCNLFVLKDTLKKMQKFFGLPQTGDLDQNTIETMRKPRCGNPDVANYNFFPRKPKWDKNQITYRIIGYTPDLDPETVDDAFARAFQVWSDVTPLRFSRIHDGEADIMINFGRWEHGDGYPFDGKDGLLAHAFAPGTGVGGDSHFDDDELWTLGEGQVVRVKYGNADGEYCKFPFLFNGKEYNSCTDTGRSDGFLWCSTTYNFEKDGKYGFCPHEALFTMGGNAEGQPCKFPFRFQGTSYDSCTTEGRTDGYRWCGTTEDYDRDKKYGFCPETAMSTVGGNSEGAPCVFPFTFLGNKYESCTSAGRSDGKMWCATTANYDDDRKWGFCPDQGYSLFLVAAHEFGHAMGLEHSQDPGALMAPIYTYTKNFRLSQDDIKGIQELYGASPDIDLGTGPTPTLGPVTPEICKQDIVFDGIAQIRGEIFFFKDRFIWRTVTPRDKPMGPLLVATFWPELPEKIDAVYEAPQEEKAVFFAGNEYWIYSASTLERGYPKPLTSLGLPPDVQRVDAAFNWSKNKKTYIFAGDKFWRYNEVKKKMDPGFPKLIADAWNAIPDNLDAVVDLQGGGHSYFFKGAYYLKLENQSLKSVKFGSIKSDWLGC
Experiment: Inhibition of MMP-2 (unknown origin) using 7-methoxycoumarin-4-yl)acetyl-Pro-Leu-Gly-Leu-(3-(2,4-dinitrophenyl)-L-2,3-diamino-propionyl)Ala-Arg-NH2 as substrate preincubated for 30 mins followed by substrate addition by fluorescence assay
Conditions: not given
In short: as §3

| SMILES | IC50 [nM] |
| --- | --- |
| CC(C)[C@H](C(=O)NO)N(CCn1cc(CNS(=O)(=O)c2ccc(F)cc2)nn1)S(=O)(=O)c1ccc(OCCF)cc1 | 4 |
| Cc1ccc(S(=O)(=O)N(CCN=[N+]=[N-])[C@@H](C(=O)NO)C(C)C)cc1 | 4 |
| CC(C)[C@H](C(=O)NO)N(CCn1cc(CN(C)S(=O)(=O)c2ccc(F)cc2)nn1)S(=O)(=O)c1ccc(OCCF)cc1 | 9 |
| Cc1ccc(S(=O)(=O)N(CCn2cc(COCCOCCOCCOCCOCCF)nn2)[C@@H](C(=O)NO)C(C)C)cc1 | 3 |
| CC(C)[C@H](C(=O)NO)N(CCn1cc(CCCF)nn1)S(=O)(=O)c1ccc(OCCF)cc1 | 2 |
| Cc1ccc(S(=O)(=O)N(CCn2cc(CCCF)nn2)[C@@H](C(=O)NO)C(C)C)cc1 | 2 |
| CC(C)[C@H](C(=O)NO)N(CCn1cc(COCCOCCOCCOCCOCCF)nn1)S(=O)(=O)c1ccc(OCCF)cc1 | 5 |
| CC(C)[C@H](C(=O)NO)N(Cc1cn(CCOCCOCCOCCF)nn1)S(=O)(=O)c1ccc(OCCF)cc1 | 2 |
| COc1ccc(S(=O)(=O)N(CCn2cc(COCCOCCOCCOCCOCCF)nn2)[C@@H](C(=O)NO)C(C)C)cc1 | 4 |

Molecular target: Collagenase 3 (Homo sapiens, UniProt P45452)
Experiment: Inhibition of MMP-13 (unknown origin) using 7-methoxycoumarin-4-yl)acetyl-Pro-Leu-Gly-Leu-(3-(2,4-dinitrophenyl)-L-2,3-diamino-propionyl)Ala-Arg-NH2 as substrate preincubated for 30 mins followed by substrate addition by fluorescence assay
Conditions: not given
In short: as §3

| SMILES | IC50 [nM] |
| --- | --- |
| CC(C)[C@H](C(=O)NO)N(CCn1cc(CNS(=O)(=O)c2ccc(F)cc2)nn1)S(=O)(=O)c1ccc(OCCF)cc1 | 0.1 |
| Cc1ccc(S(=O)(=O)N(CCN=[N+]=[N-])[C@@H](C(=O)NO)C(C)C)cc1 | 1 |
| CC(C)[C@H](C(=O)NO)N(CCn1cc(CN(C)S(=O)(=O)c2ccc(F)cc2)nn1)S(=O)(=O)c1ccc(OCCF)cc1 | 1 |
| Cc1ccc(S(=O)(=O)N(CCn2cc(COCCOCCOCCOCCOCCF)nn2)[C@@H](C(=O)NO)C(C)C)cc1 | 0.1 |
| CC(C)[C@H](C(=O)NO)N(CCn1cc(CCCF)nn1)S(=O)(=O)c1ccc(OCCF)cc1 | 0.07 |
| Cc1ccc(S(=O)(=O)N(CCn2cc(CCCF)nn2)[C@@H](C(=O)NO)C(C)C)cc1 | 0.3 |
| CC(C)[C@H](C(=O)NO)N(CCn1cc(COCCOCCOCCOCCOCCF)nn1)S(=O)(=O)c1ccc(OCCF)cc1 | 7 |
| CC(C)[C@H](C(=O)NO)N(Cc1cn(CCOCCOCCOCCF)nn1)S(=O)(=O)c1ccc(OCCF)cc1 | 0.6 |
| COc1ccc(S(=O)(=O)N(CCn2cc(COCCOCCOCCOCCOCCF)nn2)[C@@H](C(=O)NO)C(C)C)cc1 | 6 |

System: Mus musculus
Experiment: Biodistribution in wild type CD1 mouse gall bladder assessed as metabolite 1 at 11.1 MBq, iv measured at 30 mins by gamma counting-based HPLC analysis
Format: ADME, organism-based
Conditions: in vivo, 0.5 h
In short: as §1

| SMILES | Drug uptake [% ID/g] |
| --- | --- |
| COc1ccc(S(=O)(=O)N(CCn2cc(CCC[18F])nn2)[C@@H](C(=O)NO)C(C)C)cc1 | 6.21 |

System: Mus musculus
Experiment: Biodistribution in wild type CD1 mouse gall bladder assessed as metabolite 4 at 11.1 MBq, iv measured at 30 mins by gamma counting-based HPLC analysis
Format: ADME, organism-based
Conditions: in vivo, 0.5 h
In short: as §1

| SMILES | Drug uptake [% ID/g] |
| --- | --- |
| COc1ccc(S(=O)(=O)N(CCn2cc(CCC[18F])nn2)[C@@H](C(=O)NO)C(C)C)cc1 | 15.97 |
